According to paper PMC3328401 (Journal of Medicinal Chemistry, 2012):

Legend:
OVCAR-3 cells = assay: Subcellular distribution of 125I-labeled reagents; type: cell-based, human; settings: for ^125I in cytoplasm, 24 hours / ^125I in nucleus, 24 hours: 1 h incubation then 24 h in fresh nonradioactive medium; for ^125I in cytoplasm, 1 hour / ^125I in nucleus, 1 hour: 1 h incubation, 55.5 kBq/mL
Procedure, shortened: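 OVCAR-3 cells were kept in RPMI-1640 with insulin, 2 mM L-glutamine and 20% FBS and expanded as intraperitoneal xenografts in athymic nude mice. Cells in six T150 flasks attached overnight, then were exposed 1 h to ¹²⁵I compound (55.5 kBq/mL). Three flasks were processed immediately and three after 24 h in fresh medium. Cells were trypsinized, counted, fractionated into nuclear/cytoplasmic compartments and gamma-counted.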

[1] = Chemical hydrolysis of cycloSal phosphate triesters in phosphate buffer; type: physicochemical; settings: phosphate buffer 50 mM, pH 7.3, 37°C, ~15% acetonitrile
[2] = test system: LS 174T and OVCAR-3 cancer cell lines; assay: Uptake kinetics, cell-associated activity after 3 h; type: cell-based, human; settings: after 3 h incubation
Procedure, shortened: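 Cells were plated at 2×10⁵/well in 6-well plates in 3 mL growth medium: OVCAR-3 in RPMI-1640 with 20% FBS, LS 174T in EMEM with 10% FBS. After 24 h, radiolabeled compound (~13.6–46.9 kBq/mL) was added at staggered times, up to 360 min, in triplicate. Medium was gamma-counted for radioactive concentration. Cells were washed twice with ice-cold PBS, trypsinized and gamma-counted for cell-associated activity.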

[3] = Solubility in aqueous media; settings: aqueous media / water

O=c1[nH]c(=O)n([C@H]2C[C@H](O)[C@@H](COP3(=O)OCc4ccccc4O3)O2)cc1[125I] (stereo partly drawn) [6b, 5-[^125I]-Iodo-5′-O-cycloSaligenyl-2′-deoxyuridine Monophosphate]
^125I in cytoplasm, 24 hours (OVCAR-3 cells): 7.3 (1.0) cpm/10^3 cells (std dev) | ^125I in nucleus, 24 hours (OVCAR-3 cells): 39.4 (5.8) cpm/10^3 cells (std dev) | ^125I in cytoplasm, 1 hour (OVCAR-3 cells): 20.2 (3.2) cpm/10^3 cells (std dev) | ^125I in nucleus, 1 hour (OVCAR-3 cells): 5.7 (1.6) cpm/10^3 cells (std dev)

Cc1cccc2c1OP(=O)(OC[C@H]1O[C@@H](n3cc([125I])c(=O)[nH]c3=O)C[C@@H]1O)OC2 (stereo partly drawn) [7b, 5-[^125I]-Iodo-5′-O-cyclo(3-methylSaligenyl)-2′-deoxyuridine Monophosphate]
^125I in cytoplasm, 24 hours (OVCAR-3 cells): 1.6 (0.5) cpm/10^3 cells (std dev) | ^125I in nucleus, 24 hours (OVCAR-3 cells): 25.9 (7.1) cpm/10^3 cells (std dev) | ^125I in cytoplasm, 1 hour (OVCAR-3 cells): 11.7 (1.7) cpm/10^3 cells (std dev) | ^125I in nucleus, 1 hour (OVCAR-3 cells): 4.5 (1.0) cpm/10^3 cells (std dev)

CC(C)(C)c1cc(C(C)(C)C)c2c(c1F)COP(=O)(OC[C@H]1O[C@@H](n3cc(I)c(=O)[nH]c3=O)C[C@@H]1O)O2 (stereo partly drawn) [8-fast, 5-Iodo-5′-O-[cyclo-3,5-di-(tert-butyl)-6-fluoroSaligenyl]-2′-deoxyuridine Monophosphate]
k (rate of hydrolysis) [1]: 0.000241 min⁻¹

CC(C)(C)c1cc(C(C)(C)C)c2c(c1F)COP(=O)(OC[C@H]1O[C@@H](n3cc(I)c(=O)[nH]c3=O)C[C@@H]1O)O2 (stereo partly drawn) [8-slow, 5-Iodo-5′-O-[cyclo-3,5-di-(tert-butyl)-6-fluoroSaligenyl]-2′-deoxyuridine Monophosphate]
k (rate of hydrolysis) [1]: 0.000188 min⁻¹

CC(C)(C)c1cc(C(C)(C)C)c2c(c1F)COP(=O)(OC[C@H]1O[C@@H](n3cc([125I])c(=O)[nH]c3=O)C[C@@H]1O)O2 (stereo partly drawn) [8b, 5-[^125I]-Iodo-5′-O-[cyclo-3,5-di-(tert-butyl)-6-fluoroSaligenyl]-2′-deoxyuridine Monophosphate]
^125I in cytoplasm, 24 hours (OVCAR-3 cells): 3.2 (0.01) cpm/10^3 cells (std dev) | ^125I in nucleus, 24 hours (OVCAR-3 cells): 92.2 (5.0) cpm/10^3 cells (std dev) | ^125I in cytoplasm, 1 hour (OVCAR-3 cells): 88.3 (5.4) cpm/10^3 cells (std dev) | ^125I in nucleus, 1 hour (OVCAR-3 cells): 7.9 (0.4) cpm/10^3 cells (std dev) | retained radioactivity, more than 6b (OVCAR-3 cells; OVCAR-3, 24 h): > 230% | retained radioactivity, more than 7b (OVCAR-3 cells; OVCAR-3, 24 h): ~ 360%

CC(C)(C)c1cc(C(C)(C)C)c2c(c1F)COP(=O)(OC[C@H]1O[C@@H](n3cc([125I])c(=O)[nH]c3=O)C[C@@H]1O)O2 (stereo partly drawn) [8b-fast, 5-[^125I]-Iodo-5′-O-[cyclo-3,5-di-(tert-butyl)-6-fluoroSaligenyl]-2′-deoxyuridine Monophosphate]
cell associated activity relative to the corresponding 6b diastereomer [2]: > 110 × | cell associated activity relative to the corresponding 7b diastereomer [2]: > 20 ×

O=c1[nH]c(=O)n([C@H]2C[C@H](OP3(=O)OCc4ccccc4O3)[C@@H](COP3(=O)OCc4ccccc4O3)O2)cc1[125I] (stereo partly drawn) [9b]
^125I in cytoplasm, 24 hours (OVCAR-3 cells): 37.3 (10.0) cpm/10^3 cells (std dev) | ^125I in nucleus, 24 hours (OVCAR-3 cells): 18.1 (3.9) cpm/10^3 cells (std dev) | ^125I in cytoplasm, 1 hour (OVCAR-3 cells): 97.6 (10.0) cpm/10^3 cells (std dev) | ^125I in nucleus, 1 hour (OVCAR-3 cells): 6.4 (0.5) cpm/10^3 cells (std dev)

Cc1cccc2c1OP(=O)(OC[C@H]1O[C@@H](n3cc([125I])c(=O)[nH]c3=O)C[C@@H]1OP1(=O)OCc3cccc(C)c3O1)OC2 (stereo partly drawn) [10b]
^125I in cytoplasm, 24 hours (OVCAR-3 cells): 13.4 (3.3) cpm/10^3 cells (std dev) | ^125I in nucleus, 24 hours (OVCAR-3 cells): 24.5 (5.4) cpm/10^3 cells (std dev) | ^125I in cytoplasm, 1 hour (OVCAR-3 cells): 97.1 (14.6) cpm/10^3 cells (std dev) | ^125I in nucleus, 1 hour (OVCAR-3 cells): 6.0 (0.9) cpm/10^3 cells (std dev)

O=c1[nH]c(=O)n([C@H]2C[C@H](OP3(=O)OCc4ccccc4O3)[C@@H](CO)O2)cc1I (stereo partly drawn) [12-fast, 5-Iodo-3′-O-cycloSaligenyl-2′-deoxyuridine Monophosphate]
k (rate of hydrolysis) [1]: 0.00205 min⁻¹

O=c1[nH]c(=O)n([C@H]2C[C@H](OP3(=O)OCc4ccccc4O3)[C@@H](CO)O2)cc1I (stereo partly drawn) [12-slow, 5-Iodo-3′-O-cycloSaligenyl-2′-deoxyuridine Monophosphate]
k (rate of hydrolysis) [1]: 0.00164 min⁻¹

O=c1[nH]c(=O)n([C@H]2C[C@H](OP3(=O)OCc4ccccc4O3)[C@@H](CO)O2)cc1[125I] (stereo partly drawn) [12b, 5-[^125I]-Iodo-3′-O-cycloSaligenyl-2′-deoxyuridine Monophosphate]
^125I in cytoplasm, 24 hours (OVCAR-3 cells): 2.7 (0.3) cpm/10^3 cells (std dev) | ^125I in nucleus, 24 hours (OVCAR-3 cells): 30.2 (5.3) cpm/10^3 cells (std dev) | ^125I in cytoplasm, 1 hour (OVCAR-3 cells): 7.2 (0.7) cpm/10^3 cells (std dev) | ^125I in nucleus, 1 hour (OVCAR-3 cells): 2.1 (0.2) cpm/10^3 cells (std dev)

Cc1cccc2c1OP(=O)(O[C@H]1C[C@H](n3cc(I)c(=O)[nH]c3=O)O[C@@H]1CO)OC2 (stereo partly drawn) [13-fast, 5 - Iodo-3′-O-cyclo(3-methylSaligenyl)-2′-deoxyuridine Monophosphate]
k (rate of hydrolysis) [1]: 0.000946 min⁻¹

Cc1cccc2c1OP(=O)(O[C@H]1C[C@H](n3cc(I)c(=O)[nH]c3=O)O[C@@H]1CO)OC2 (stereo partly drawn) [13-slow, 5 - Iodo-3′-O-cyclo(3-methylSaligenyl)-2′-deoxyuridine Monophosphate]
k (rate of hydrolysis) [1]: 0.000813 min⁻¹

Cc1cccc2c1OP(=O)(O[C@H]1C[C@H](n3cc([125I])c(=O)[nH]c3=O)O[C@@H]1CO)OC2 (stereo partly drawn) [13b, 5-[^125I]-Iodo-3′-O-cyclo(3-methylSaligenyl)-2′-deoxyuridine Monophosphate]
^125I in cytoplasm, 24 hours (OVCAR-3 cells): 1.4 (0.3) cpm/10^3 cells (std dev) | ^125I in nucleus, 24 hours (OVCAR-3 cells): 15.7 (2.2) cpm/10^3 cells (std dev) | ^125I in cytoplasm, 1 hour (OVCAR-3 cells): 6.2 (0.6) cpm/10^3 cells (std dev) | ^125I in nucleus, 1 hour (OVCAR-3 cells): 2.0 (0.2) cpm/10^3 cells (std dev)

CC(C)(C)c1cc(C(C)(C)C)c2c(c1F)COP(=O)(O[C@H]1C[C@H](n3cc(I)c(=O)[nH]c3=O)O[C@@H]1CO)O2 (stereo partly drawn) [14-fast, 5-Iodo-3′-O-[cyclo-3,5-di-(tert-butyl)-6-fluoroSaligenyl]-2′-deoxyuridine Monophosphate]
k (rate of hydrolysis) [1]: 0.000766 min⁻¹

CC(C)(C)c1cc(C(C)(C)C)c2c(c1F)COP(=O)(O[C@H]1C[C@H](n3cc(I)c(=O)[nH]c3=O)O[C@@H]1CO)O2 (stereo partly drawn) [14-slow, 5-Iodo-3′-O-[cyclo-3,5-di-(tert-butyl)-6-fluoroSaligenyl]-2′-deoxyuridine Monophosphate]
k (rate of hydrolysis) [1]: 0.000667 min⁻¹

CC(C)(C)c1cc(C(C)(C)C)c2c(c1F)COP(=O)(O[C@H]1C[C@H](n3cc([125I])c(=O)[nH]c3=O)O[C@@H]1CO)O2 (stereo partly drawn) [14b, 5-[^125I]-Iodo-3′-O-(cyclo-3,5-di-(tert-butyl)-6-fluoroSaligenyl)-2′-deoxyuridine Monophosphate]
^125I in cytoplasm, 24 hours (OVCAR-3 cells): 2.7 (0.4) cpm/10^3 cells (std dev) | ^125I in nucleus, 24 hours (OVCAR-3 cells): 66.7 (8.4) cpm/10^3 cells (std dev) | ^125I in cytoplasm, 1 hour (OVCAR-3 cells): 62.5 (4.3) cpm/10^3 cells (std dev) | ^125I in nucleus, 1 hour (OVCAR-3 cells): 4.3 (0.3) cpm/10^3 cells (std dev)

CC(C)(C)c1cc(C(C)(C)C)c2c(c1F)COP(=O)(OC[C@H]1O[C@@H](n3cc(I)c(=O)[nH]c3=O)C[C@@H]1F)O2 (stereo partly drawn) [24-fast, 5-Iodo-5′-O-[cyclo-3,5-Di-(tert-butyl)-6-fluoroSaligenyl]-3′-fluoro-2′,3′-dideoxyuridine Monophosphate]
k (rate of hydrolysis) [1]: 0.000292 min⁻¹

CC(C)(C)c1cc(C(C)(C)C)c2c(c1F)COP(=O)(OC[C@H]1O[C@@H](n3cc(I)c(=O)[nH]c3=O)C[C@@H]1F)O2 (stereo partly drawn) [24-slow, 5-Iodo-5′-O-[cyclo-3,5-Di-(tert-butyl)-6-fluoroSaligenyl]-3′-fluoro-2′,3′-dideoxyuridine Monophosphate]
k (rate of hydrolysis) [1]: 0.000222 min⁻¹

CC(C)(C)c1cc(C(C)(C)C)c2c(c1F)COP(=O)(OC[C@H]1O[C@@H](n3cc([125I])c(=O)[nH]c3=O)C[C@@H]1F)O2 (stereo partly drawn) [24b, 5-[^125I]-Iodo-5′-O-[cyclo-3,5-Di-(tert-butyl)-6-fluoroSaligenyl]-3′-fluoro-2′,3′-dideoxyuridine]
solubility [3]: low solubility

CC(C)(C)c1cc(C(C)(C)C)c2c(c1F)COP(=O)(OC[C@H]1O[C@@H](n3cc([125I])c(=O)[nH]c3=O)C[C@@H]1F)O2 (stereo partly drawn) [24b-fast, 5-[^125I]-Iodo-5′-O-[cyclo-3,5-Di-(tert-butyl)-6-fluoroSaligenyl]-3′-fluoro-2′,3′-dideoxyuridine]
k (rate of hydrolysis) [1]: 0.000301 min⁻¹

CC(C)(C)c1cc(C(C)(C)C)c2c(c1F)COP(=O)(OC[C@H]1O[C@@H](n3cc(I)c(=O)[nH]c3=O)C[C@@H]1O)O2 (stereo partly drawn) [compound 8, 5-Iodo-5′-O-[cyclo-3,5-di-(tert-butyl)-6-fluoroSaligenyl]-2′-deoxyuridine Monophosphate]
solubility [3]: lower water solubility

CC(C)(C)c1cc(C(C)(C)C)c2c(c1F)COP(=O)(O[C@H]1C[C@H](n3cc(I)c(=O)[nH]c3=O)O[C@@H]1CO)O2 (stereo partly drawn) [compound 14, 5-Iodo-3′-O-[cyclo-3,5-di-(tert-butyl)-6-fluoroSaligenyl]-2′-deoxyuridine Monophosphate]
solubility [3]: lower water solubility

CC(C)(C)c1cc(C(C)(C)C)c2c(c1F)COP(=O)(OC[C@H]1O[C@@H](n3cc(I)c(=O)[nH]c3=O)C[C@@H]1F)O2 (stereo partly drawn) [compound 24, 5-Iodo-5′-O-[cyclo-3,5-Di-(tert-butyl)-6-fluoroSaligenyl]-3′-fluoro-2′,3′-dideoxyuridine Monophosphate]
solubility [3]: lower water solubility
